The record followed here is ChEMBL document CHEMBL2412993, “Antiprotozoal activity of bicyclic diamines with a N-methylpiperazinyl group at the bridgehead atom” (Bioorg Med Chem, 2013).

Active and inactive are the calls of the source. The rule behind the calls is not given here.

The nature of data set [1]: Selectivity index, ratio of IC50 for rat L6 cells to IC50 for bloodstream form of Trypanosoma brucei rhodesiense STIB 900. Type of data set: toxicity, cell-based. Particulars: read-out: Ratio IC50. In short, it runs like this:
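Medium was MEM with 2-mercaptoethanol and 15% heat-inactivated horse serum, dilutions 90 to 0.123 µg/mL. Wells held 10^4 STIB 900 bloodstream forms or rat L-6 myoblasts. Dye was added for a further 2–4 h, then fluorescence read (ex 536/em 588 nm) as % of control. SI is L-6 IC50 over parasite IC50.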

The nature of data set [2]: Selectivity index, ratio of IC50 for rat L6 cells to IC50 for chloroquine- and pyrimethamine-resistant Plasmodium falciparum K1. Type of data set: toxicity, cell-based. Particulars: L6 cells versus Plasmodium falciparum K1, read-out: Ratio IC50. In a few lines: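 The L-6 IC50 comes from the 72 h Alamar Blue assay on rat myoblasts (MEM, 15% horse serum, 90–0.123 µg/mL). The K1 IC50 comes from [3H]-hypoxanthine uptake by infected human red cells: 48 h exposure to 5–0.078 µg/mL, then 24 h with label. SI is L-6 IC50 over K1 IC50.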

Data set [3] concerns L6. The experiment in a line: Cytotoxicity against rat L6 cells after 72 hrs by microplate fluorometry. In kind it is cell-based. As to conditions: L6, 72 h. In short, it runs like this:
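Rat skeletal myoblasts (L-6) run in the same Alamar Blue microplate format: MEM with 2-mercaptoethanol and 15% heat-inactivated horse serum, dilutions 90 to 0.123 µg/mL, 72 h at 37 °C in 5% CO₂. Alamar Blue for a further 2–4 h, fluorescence at ex 536 / em 588 nm as percent of control. Mefloquine standard.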

Data set [4] has as its system Plasmodium falciparum. Description: Antiprotozoal activity against chloroquine- and pyrimethamine-resistant Plasmodium falciparum K1 after 48 hrs by [3H]-hypoxanthine incorporation assay. In kind it is functional, organism-based. In a few lines:
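Infected human red cells in RPMI 1640 with 5% Albumax, exposed to serial dilutions from 5 to 0.078 µg/mL for 48 h at 37 °C under reduced oxygen. [3H]-hypoxanthine (0.5 µCi/well) added, then a further 24 h. Cells harvested onto filters and scintillation counted as % of untreated control. IC50 taken from sigmoidal curves; duplicate, repeated once.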

Data set [5] deals with Trypanosoma brucei rhodesiense. The experiment in a line: Antiprotozoal activity against bloodstream form of Trypanosoma brucei rhodesiense STIB 900 after 72 hrs by microplate fluorometry. In kind it is functional, organism-based. Particulars: STIB 900, 72 h. In short, it runs like this: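 Bloodstream forms (10⁴/well) in MEM with 2-mercaptoethanol and 15% heat-inactivated horse serum, serial dilutions 90 to 0.123 µg/mL, 72 h at 37 °C under 5% CO₂. Alamar Blue added for a further 2–4 h. Fluorescence read at ex 536 / em 588 nm and expressed as percent of control. Melarsoprol standard.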

Data set [6] relates to Trypanosoma brucei rhodesiense. The experiment in a line: Antiprotozoal activity against bloodstream form of Trypanosoma brucei rhodesiense STIB 900 infected in NMRI mouse assessed as reduction in parasitemia at 50 mg/kg, ip qd for administered 3 days post-inoculation for 4 consecutive days. Type of data set: functional, organism-based. Further details: dose 50 mg/kg.
Data set [7] deals with Plasmodium berghei. The experiment in a line: Antiprotozoal activity against Plasmodium berghei ANKA infected in NMRI mouse assessed as reduction in parasitemia at 50 mg/kg, ip qd for administered starting 4 h post-infection for 4 consecutive days. Further details: scale not given: the % may be the effect or the level left. As to conditions: route intraperitoneal.
The test system of data set [8] is Plasmodium berghei. Description: Antiprotozoal activity against bloodstream form of Plasmodium berghei ANKA infected in NMRI mouse assessed as mean survival time at 50 mg/kg, ip qd for administered starting 4 h post-infection for 4 consecutive days (reference value: 6 to 7 days). Particulars: route intraperitoneal.

Consider `c1ccc(C2CC3(N4CCCCC4)CCN(CCCN4CCCCC4)C2C(c2ccccc2)C3)cc1` (racemic), for which the selectivity ratio in data set [1] came to 7.5.
A word on the IC50: it is the concentration that gives 50% inhibition. Consider `CCN(CC)CC(=O)NC1CC2(N3CCN(C)CC3)CC(c3ccccc3)C1C(c1ccccc1)C2` (racemic), for which the selectivity ratio in data set [2] turned out to be 71.3; in data set [1] it was 39.4. For the same molecule, the half-maximal inhibitory concentration (IC50) in data set [3] amounted to 26400 nM; in data set [4], 370 nM; in data set [5] it was 670 nM.
As for `CN1CCN(C23CC(NC(=O)CN4CCCC4)C(C(c4ccccc4)C2)C(c2ccccc2)C3)CC1` (racemic), the selectivity ratio turned out to be 99.3 in data set [2] and 111 in data set [1]. The IC50 in data set [3] amounted to 27800 nM; in data set [4], 280 nM; in data set [5] it was 250 nM.
`CN1CCN(C23CC(NC(=O)CN4CCCCC4)C(C(c4ccccc4)C2)C(c2ccccc2)C3)CC1` (racemic): in data set [6], the outcome was inactive. Moreover, the selectivity ratio was 63.2 in data set [2] and 235 in data set [1]. Also, the IC50 in data set [3] was determined as 22100 nM; in data set [4] it was 350 nM; in data set [5], 94 nM.
As for `CCN(CC)CCC(=O)NC1CC2(N3CCN(C)CC3)CC(c3ccccc3)C1C(c1ccccc1)C2` (racemic), the values for the selectivity ratio in data set [2] and in data set [1] were 53.6 and 15.7, respectively. The figures for the IC50 in data set [3], in data set [4] and in data set [5] were 35900 nM, 670 nM and 2290 nM, respectively.
For `CN1CCN(C23CC(NC(=O)CCN4CCCC4)C(C(c4ccccc4)C2)C(c2ccccc2)C3)CC1` (racemic), in that order: 76.7, 13.6, 42200 nM, 550 nM and 3100 nM.
Turning to `CN1CCN(C23CC(NC(=O)CCN4CCCCC4)C(C(c4ccccc4)C2)C(c2ccccc2)C3)CC1` (racemic), the selectivity ratio was determined as 66.7 in data set [2] and 12.1 in data set [1]. The values for the half-inhibitory concentration (IC50) in data set [3], in data set [4] and in data set [5] were 15400 nM, 230 nM and 1270 nM, respectively.
With `CCN(CC)C(=O)CNC1CC2(N3CCN(C)CC3)CC(c3ccccc3)C1C(c1ccccc1)C2` (racemic), the figures for the selectivity ratio in data set [2] and in data set [1] were 32.7 and 75.9, respectively. For the same molecule, the IC50 in data set [3] came out at 37900 nM; in data set [4], 1160 nM; in data set [5], 500 nM.
In the case of `CN1CCN(C23CC(NCCC(=O)N4CCCC4)C(C(c4ccccc4)C2)C(c2ccccc2)C3)CC1` (racemic), the values for the selectivity ratio in data set [2] and in data set [1] were 36.4 and 42.9, respectively. Besides, the IC50 in data set [3] was found to be 21400 nM; in data set [4] it was 590 nM; in data set [5] it was 500 nM.
Regarding `CN1CCN(C23CC(NCCCN4CCCC4)C(C(c4ccccc4)C2)C(c2ccccc2)C3)CC1` (racemic), the selectivity ratio is 33.8 in data set [2] and 14.1 in data set [1]. Also, the concentration for half-maximal inhibition (IC50) in data set [3] worked out at 22600 nM; in data set [4] it was 670 nM; in data set [5], 1610 nM.
Consider `c1ccc(C2CC3(N4CCCCC4)CC(NCCCN4CCCC4)C2C(c2ccccc2)C3)cc1` (racemic), for which, in data set [1], the selectivity ratio amounted to 13.4. The molecule also came in with an IC50 in data set [5] of 2020 nM.
With `CCN(CC)CCCN1CCC2(N3CCN(C)CC3)CC(c3ccccc3)C1C(c1ccccc1)C2` (racemic), the selectivity ratio in data set [2] turned out to be 1140; in data set [1], 26.6. For the same molecule, the IC50 in data set [3] is 68100 nM; in data set [4] it was 60 nM; in data set [5], 2560 nM. The Activity in data set [7] worked out at 17%. For the same molecule, the Time in data set [8] turned out to be 4 days.
As to `CN1CCN(C23CCN(CCCN4CCCC4)C(C(c4ccccc4)C2)C(c2ccccc2)C3)CC1` (racemic), the selectivity ratio was 726 in data set [2] and 16.8 in data set [1]. The results for the IC50 in data set [3], in data set [4] and in data set [5] were 43500 nM, 60 nM and 2590 nM, respectively. The Activity in data set [7] amounted to 0%. Besides, the Time in data set [8] came out at 4 days.
`CN1CCN(C23CCN(CCCN4CCCCC4)C(C(c4ccccc4)C2)C(c2ccccc2)C3)CC1` (racemic): the selectivity ratio was 577 in data set [2] and 11.4 in data set [1]. Further, the concentration for half-maximal inhibition (IC50) in data set [3] is 28900 nM; in data set [4], 50 nM; in data set [5] it was 2540 nM. In data set [7], the Activity is on record as 11%. Further, the Time in data set [8] is 4 days.
As for `C[C@@H]1CC[C@H]2[C@@H](C)C(=O)O[C@@H]3O[C@@]4(C)CC[C@@H]1[C@]32OO4` [ARTEMISININ], the selectivity ratio in data set [2] came out at 70.4. Also, in data set [4], the 50% inhibitory concentration (IC50) was found to be 6.4 nM.
`CCN(CC)CCCC(C)Nc1ccnc2cc(Cl)ccc12` (centres undefined) [CHLOROQUINE]: the Activity in data set [7] came to 99.6%. Besides, the Time in data set [8] came out at 20 days.
